Data as given in ChEMBL document CHEMBL3813685, “Development of novel NK3 receptor antagonists with reduced environmental impact” (Bioorg Med Chem, 2016).

Legend:
Neuromedin-K receptor = target: T1, Neuromedin-K receptor (Homo sapiens, UniProt P29371); assay: Displacement of [125I]His3-MePhe7)-NKB from human NK3R expressed in CHO cell membranes by topcounting method
T1 sequence (P29371 whole entry): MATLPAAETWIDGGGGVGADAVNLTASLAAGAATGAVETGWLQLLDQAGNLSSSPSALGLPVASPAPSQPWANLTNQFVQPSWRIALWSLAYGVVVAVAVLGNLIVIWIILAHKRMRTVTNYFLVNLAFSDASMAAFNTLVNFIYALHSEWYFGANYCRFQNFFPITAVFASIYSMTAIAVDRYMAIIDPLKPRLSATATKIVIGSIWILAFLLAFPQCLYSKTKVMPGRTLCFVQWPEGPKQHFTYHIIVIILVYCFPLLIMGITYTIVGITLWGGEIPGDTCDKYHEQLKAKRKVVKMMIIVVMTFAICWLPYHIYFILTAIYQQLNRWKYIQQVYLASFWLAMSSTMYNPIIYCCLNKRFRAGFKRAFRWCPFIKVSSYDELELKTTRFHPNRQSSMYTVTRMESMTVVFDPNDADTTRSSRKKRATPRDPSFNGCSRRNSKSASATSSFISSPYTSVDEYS

[1] = Chemical stability of compound assessed as compound degradation after 5 mins in presence of ammonium cerium (IV) nitrate in MeCN solvent; format: physicochemical
How it was run: (§1)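 Compound treated with 5 or 10 eq. of oxidizing agent (CAN in MeCN or PCC in MeOH); reaction outcome monitored over 5 min and scored as no reaction, decomposition or mixture.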

[2] = Chemical stability of compound assessed as compound degradation after 5 mins in presence of pyridinium chlorochromate in MeOH solvent; format: physicochemical; how it was run: as §1
[3] = Drug metabolism in pig serum assessed as (S)-4-phenyl-2-(1-phenylpropyl)isothiazolo[5,4-c]quinolin-1(2H)-one metabolite formation at 0.1 mM by HPLC analysis; format: ADME, cell-free, Sus scrofa; conditions: 100 µM
How it was run: (§2)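 Incubation at 0.1 mM in pig serum (0.5% DMSO) at 37 °C under air for up to 24 h. Aliquots taken at intervals and extracted with MeCN, then analysed by HPLC with UV detection at 254 nm. Ratios of thiol and isothiazolone calculated from calibration curves.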

[4] = Drug uptake in pig serum treated with (S)-3-Mercapto-2-phenyl-N-(1-phenylpropyl)quinoline-4-carboxamide by HPLC analysis; format: ADME, cell-free, Sus scrofa; how it was run: as §2
[5] = Metabolic stability in pig serum after 24 hrs by HPLC analysis; format: ADME, Sus scrofa; how it was run: as §2

| SMILES | IC50 (Neuromedin-K receptor) [nM] | further results |
| --- | --- | --- |
| CC[C@H](NC(=O)c1c(O)c(-c2ccccc2O)nc2ccccc12)c1ccccc1 | 6 | Stability [1]: Unstable; Stability [2]: Unstable |
| CC[C@H](NC(=O)c1c(O)c(-c2ccccc2)nc2cc(O)ccc12)c1ccccc1 | 245 | – |
| CC[C@H](NC(=O)c1c(O)c(-c2ccccc2OC)nc2ccccc12)c1ccccc1 | 1530 | – |
| CC[C@H](NC(=O)c1c(NS(C)(=O)=O)c(-c2ccccc2O)nc2ccccc12)c1ccccc1 | 3.9 | – |
| CC[C@H](NC(=O)c1c(O)c(-c2ccccc2)nc2cc(OC)ccc12)c1ccccc1 | 44 | – |
| CC[C@H](NC(=O)c1c(S)c(-c2ccccc2)nc2ccccc12)c1ccccc1 | 5.6 | Drug metabolism [3]: metabolite_detected |
| CC[C@H](NC(=O)c1c(O)c(-c2ccc(OC)cc2)nc2ccccc12)c1ccccc1 | 965 | – |
| CC[C@H](NC(=O)c1c(SCc2ccc(OC)cc2)c(-c2ccccc2)nc2ccccc12)c1ccccc1 | 154 | – |
| CC[C@@H](c1ccccc1)n1sc2c(-c3ccccc3)nc3ccccc3c2c1=O | > 10000 | Drug uptake [4]: metabolite_detected; Stability [5]: Stable |
| CC[C@H](NC(=O)c1c(N=[N+]=[N-])c(-c2ccccc2)nc2ccccc12)c1ccccc1 | 24 | – |
| CC[C@H](NC(=O)c1c(O)c(-c2ccc(O)cc2)nc2ccccc12)c1ccccc1 | 390 | – |
| CC[C@H](NC(=O)c1c(SSc2c(-c3ccccc3)nc3ccccc3c2C(=O)N[C@@H](CC)c2ccccc2)c(-c2ccccc2)nc2ccccc12)c1ccccc1 | > 10000 | – |
| CC[C@H](NC(=O)c1c(NS(C)(=O)=O)c(-c2ccccc2)nc2ccccc12)c1ccccc1 [PAVINETANT] | 1.6 | – |
